Results reported in article PMC7127737 (Bioorganic & Medicinal Chemistry Letters, 2008).

What was measured:
human ACE = human ACE (Homo sapiens, UniProt P12821); test: Inhibition of recombinant human ACE, fluorescence assay; format: biochemical; conditions: ratio of Ki Apps ACE/ACE2
Summary of the method: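 Buffer: 50 mM Hepes, 300 mM NaCl, 300 μM CHAPS, 1 μM Zn(OAc)2, 100 μM TCEP, pH 7.5. Thiols were diluted from 10 mM stocks in 50% aqueous acetonitrile and pre-incubated before substrate addition. Values are means of ≥2 assays.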

human NEP = human NEP (Homo sapiens, UniProt P08473); test: Inhibition of recombinant human NEP, fluorescence assay; format: biochemical; conditions: ratio of Ki Apps NEP/ACE2
Chain of human NEP (P08473 whole entry): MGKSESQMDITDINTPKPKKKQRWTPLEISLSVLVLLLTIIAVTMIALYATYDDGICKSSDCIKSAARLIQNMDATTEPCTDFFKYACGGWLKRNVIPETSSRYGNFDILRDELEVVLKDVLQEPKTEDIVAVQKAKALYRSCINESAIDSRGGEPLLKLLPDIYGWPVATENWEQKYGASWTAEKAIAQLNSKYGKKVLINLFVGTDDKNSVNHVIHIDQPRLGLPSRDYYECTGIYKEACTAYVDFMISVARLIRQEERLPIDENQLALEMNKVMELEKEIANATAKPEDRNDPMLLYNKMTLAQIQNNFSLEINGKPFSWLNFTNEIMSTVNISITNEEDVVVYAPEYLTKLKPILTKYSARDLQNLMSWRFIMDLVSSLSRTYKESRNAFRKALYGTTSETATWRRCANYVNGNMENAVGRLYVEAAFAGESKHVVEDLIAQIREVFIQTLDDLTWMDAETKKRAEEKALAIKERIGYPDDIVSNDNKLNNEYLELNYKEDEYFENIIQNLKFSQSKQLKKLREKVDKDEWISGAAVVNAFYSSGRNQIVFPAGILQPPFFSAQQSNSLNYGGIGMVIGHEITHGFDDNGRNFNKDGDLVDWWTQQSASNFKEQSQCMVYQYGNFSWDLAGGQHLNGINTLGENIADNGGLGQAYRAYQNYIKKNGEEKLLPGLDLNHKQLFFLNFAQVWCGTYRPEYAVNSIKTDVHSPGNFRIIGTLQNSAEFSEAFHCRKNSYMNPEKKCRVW
Summary of the method: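 Fluorescence protease assays, both in 50 mM Hepes pH 7.5 with 1 μM Zn(OAc)2, 100 μM TCEP, 300 μM CHAPS and 300 mM NaCl. NEP: recombinant human enzyme (0.15 nM) with 2 μM FAM-[…]TAMRA)-NH2. ACE2: recombinant human enzyme (0.4 nM) with 30 μM MCA-Tyr-Val-Ala-Asp-Ala-Pro-Lys(DNP)-OH. Compound was pre-incubated before substrate. Ki App is the mean of ≥2 assays; the NEP/ACE2 ratio gives selectivity.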

human CpA = target: T1, human CpA (Homo sapiens, UniProt P15085); test: Inhibition of recombinant human CpA, fluorescence assay; format: biochemical; conditions: for selectivity for ACE2 versus CpA: ratio of Ki Apps CpA/ACE2; for more potent inhibition of CpA relative to 1a: compared with 1a
T1 sequence (P15085 111-419): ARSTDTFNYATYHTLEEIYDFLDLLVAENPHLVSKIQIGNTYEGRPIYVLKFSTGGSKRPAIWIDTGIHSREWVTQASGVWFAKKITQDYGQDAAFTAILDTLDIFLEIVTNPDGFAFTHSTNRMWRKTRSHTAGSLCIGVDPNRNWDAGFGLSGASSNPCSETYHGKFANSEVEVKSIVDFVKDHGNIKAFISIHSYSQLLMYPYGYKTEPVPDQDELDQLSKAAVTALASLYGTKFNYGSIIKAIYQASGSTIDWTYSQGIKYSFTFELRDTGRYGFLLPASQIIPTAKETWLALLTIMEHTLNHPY
Summary of the method: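 Recombinant human CpA (37 nM) was run with 30 μM Abz-Gly-Gly-Nph-OH, and recombinant human ACE2 (0.4 nM) with 30 μM MCA-Tyr-Val-Ala-Asp-Ala-Pro-Lys(DNP)-OH. Both used 50 mM Hepes pH 7.5, 1 μM Zn(OAc)2, 100 μM TCEP, 300 μM CHAPS and 300 mM NaCl. Compound was pre-incubated before substrate; read-out was fluorescence. Ki App is the mean of ≥2 assays; selectivity is the CpA/ACE2 Ki App ratio.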

ACE2 = conditions: read-out: ACE2 IC50; reversible inhibitor; cited from earlier work

Chain of human ACE (P12821 30-1306): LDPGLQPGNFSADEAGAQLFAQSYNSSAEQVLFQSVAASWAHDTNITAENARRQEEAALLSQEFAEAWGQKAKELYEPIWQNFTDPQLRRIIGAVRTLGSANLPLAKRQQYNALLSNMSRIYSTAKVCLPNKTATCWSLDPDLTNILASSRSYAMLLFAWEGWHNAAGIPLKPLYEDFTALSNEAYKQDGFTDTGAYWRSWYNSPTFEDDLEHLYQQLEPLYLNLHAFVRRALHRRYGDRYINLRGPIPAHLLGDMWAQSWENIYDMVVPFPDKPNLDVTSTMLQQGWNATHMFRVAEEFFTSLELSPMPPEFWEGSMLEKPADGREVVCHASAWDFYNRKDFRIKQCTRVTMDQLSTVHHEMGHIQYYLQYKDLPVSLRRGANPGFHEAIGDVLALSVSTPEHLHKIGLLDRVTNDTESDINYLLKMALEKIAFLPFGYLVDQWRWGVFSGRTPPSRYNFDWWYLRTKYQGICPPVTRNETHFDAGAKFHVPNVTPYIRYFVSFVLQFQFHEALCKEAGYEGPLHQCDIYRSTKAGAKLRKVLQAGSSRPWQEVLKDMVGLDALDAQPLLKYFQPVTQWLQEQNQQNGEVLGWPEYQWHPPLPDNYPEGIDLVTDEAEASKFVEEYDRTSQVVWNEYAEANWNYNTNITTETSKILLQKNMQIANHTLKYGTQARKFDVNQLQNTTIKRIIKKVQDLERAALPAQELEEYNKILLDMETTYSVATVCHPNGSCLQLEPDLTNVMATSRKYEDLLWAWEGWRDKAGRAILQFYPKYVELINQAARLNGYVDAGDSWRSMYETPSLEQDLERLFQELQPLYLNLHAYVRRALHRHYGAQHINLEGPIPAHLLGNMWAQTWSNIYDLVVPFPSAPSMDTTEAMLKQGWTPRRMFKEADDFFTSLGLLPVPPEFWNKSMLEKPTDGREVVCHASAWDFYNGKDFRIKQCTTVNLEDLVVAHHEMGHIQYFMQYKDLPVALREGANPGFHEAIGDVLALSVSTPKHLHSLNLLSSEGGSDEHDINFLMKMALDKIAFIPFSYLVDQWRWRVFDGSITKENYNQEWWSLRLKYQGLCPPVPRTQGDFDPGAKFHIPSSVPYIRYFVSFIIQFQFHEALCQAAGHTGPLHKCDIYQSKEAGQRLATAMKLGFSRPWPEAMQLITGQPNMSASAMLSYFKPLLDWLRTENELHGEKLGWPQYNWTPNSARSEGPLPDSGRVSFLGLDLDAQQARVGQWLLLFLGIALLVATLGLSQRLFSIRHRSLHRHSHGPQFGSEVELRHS

Compound | selectivity for ACE2 versus ACE (human ACE) [fold] | selectivity for ACE2 versus NEP (human NEP) [fold] | selectivity for ACE2 versus CpA (human CpA) [fold] | more potent inhibition of CpA relative to 1a (human CpA) [fold] | IC50 (ACE2) [nM]
CC[C@@H](C)[C@H](S)C(=O)N[C@@H](Cc1ccccc1Oc1ccccc1)C(=O)O [1j, N-[(2S,3R)-2-Mercapto-3-methylpentanoyl]-2-(phenyloxy)-L-phenylalanine] | > 100 | – | > 100 | – | –
CC[C@@H](C)[C@H](S)C(=O)N[C@@H](Cc1cccc2ccccc12)C(=O)O [1f, N-[(2S,3R)-2-Mercapto-3-methylpentanoyl]-3-(1-naphthalenyl)-L-alanine] | > 100 | – | > 100 | – | –
CC[C@@H](C)[C@H](S)C(=O)N[C@@H](Cc1ccc(Oc2ccccc2)cc1)C(=O)O [1l, N-[(2S,3R)-2-Mercapto-3-methylpentanoyl]-O-phenyl-L-tyrosine] | > 100 | 5 | > 100 | – | –
CC(C)C[C@H](N[C@@H](Cc1cncn1Cc1cc(Cl)cc(Cl)c1)C(=O)O)C(=O)O [MLN-4760] | – | – | – | – | 0.44
CC[C@@H](C)[C@H](S)C(=O)N[C@@H](Cc1ccc2ccccc2c1)C(=O)O [1g, N-[(2S,3R)-2-Mercapto-3-methylpentanoyl]-3-(2-naphthalenyl)-L-alanine] | > 100 | – | > 100 | – | –
CC[C@@H](C)[C@H](S)C(=O)N[C@@H](Cc1cccc(Oc2ccccc2)c1)C(=O)O [1k, N-[(2S,3R)-2-Mercapto-3-methylpentanoyl]-3-(phenyloxy)-L-phenylalanine] | > 100 | 14 | > 100 | – | –

Now from value to compound, other results behind:

selectivity for ACE2 versus ACE (human ACE) [fold] | selectivity for ACE2 versus NEP (human NEP) [fold] | selectivity for ACE2 versus CpA (human CpA) [fold] | more potent inhibition of CpA relative to 1a (human CpA) [fold] | Compound | IC50 (ACE2) [nM]
> 750 | > 750 | > 750 | – | CC[C@@H](C)[C@H](S)C(=O)N[C@@H](Cc1ccc(OCc2ccc(F)c(F)c2)cc1)C(=O)O [1r, O-[(3,4-Difluorophenyl)methyl]-N-[(2S,3R)-2-mercapto-3-methylpentanoyl]-L-tyrosine] | –
– | – | – | > 10 | CC[C@@H](C)[C@H](S)C(=O)N[C@@H](Cc1ccccc1)C(=O)O [1d, N-[(2S,3R)-2-Mercapto-3-methylpentanoyl]-L-phenylalanine] | –
– | – | – | > 10 | CC[C@@H](C)[C@H](S)C(=O)N[C@@H](Cc1ccc(O)cc1)C(=O)O [1e, N-[(2S,3R)-2-Mercapto-3-methylpentanoyl]-L-tyrosine] | –
